The text below walks through data of ChEMBL document CHEMBL4433218, “Behind the Mirror: Chirality Tunes the Reactivity and Cytotoxicity of Chloropiperidines as Potential Anticancer Agents” (ACS Med Chem Lett, 2019).

Calls of active or inactive are those of the source. The rule behind the calls is not given here.

The subject of data set [1] is DNA. Put plainly: Induction of Escherichia coli pBR322 DNA cleavage in BPE buffer at 5 to 50 uM incubated for 2 hrs by electrophoresis method. The class given is nucleic-acid assay. A digest of the protocol:
(§1)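 Supercoiled pBR322 plasmid (120 ng) incubated with compound at 5 and 50 μM in BPE buffer, 37 °C. Dilutions freshly made in water from 10 mM DMSO stock and added to DNA immediately. Supercoiled, open circular and linear forms resolved on 1% agarose in TAE and stained with GelRed.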

The subject of data set [2] is DNA. Put plainly: Induction of Escherichia coli pBR322 DNA cleavage in BPE buffer at 5 to 50 uM incubated for 18 hrs by electrophoresis method. Format: nucleic-acid assay. A digest of the protocol:
as §1

In data set [3] the test system is HCT-15. Put plainly: Cytotoxicity against human HCT15 cells assessed as reduction in cell viability incubated for 72 hrs by MTT assay. Particulars: HCT-15, 72 h. Format: functional, cell-based. An outline of the steps: (§2)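 Cell lines kept in log phase at 37 °C, 5% CO2 in RPMI-1640 with 10% fetal calf serum, penicillin 50 units/mL, streptomycin 50 μg/mL, 2 mM L-glutamine. Compounds dissolved in DMSO and added to medium at 0.5% final solvent. Treatment 72 h. Viability read by MTT. IC50 calculated.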
A general note: Tetrazolium assays rely on reduction of a dye to a coloured formazan, in cell work by metabolically active cells.

The test system of data set [4] is 2008. Put plainly: Cytotoxicity against human 2008 cells assessed as reduction in cell viability incubated for 72 hrs by MTT assay. Format: functional, cell-based. The conditions noted are these: Homo sapiens, 2008, 72 h. An outline of the steps:
as §2

The test system of data set [5] is BXPC-3. Put plainly: Cytotoxicity against human BxPC3 cells assessed as reduction in cell viability incubated for 72 hrs by MTT assay. Format: functional, cell-based. The conditions noted are these: BXPC-3, 72 h. A digest of the protocol:
as §2

A short description of data set [6]: Stability in pH 7.4 PBS buffer incubated for 1 hr by UPLC-MS analysis. Format: physicochemical. Particulars: pH 7.4, 1 h.
A short description of data set [7]: Permeability across PVDF membrane in PBS buffer of pH 7.4 at 500 uM incubated for 1 hr by UPLC-MS based PAMPA assay. The class given is ADME. Particulars: pH 7.4, 1 h. A digest of the protocol: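 Donor: 500 μM compound in PBS pH 7.4, made from 10 mM DMSO stock. Acceptor: PBS with 5% DMSO. Filter coated with 1% L-α-phosphatidylcholine in n-dodecane. 1 h at room temperature. Initial, donor and acceptor samples quantified by UPLC-MS (C18, 0.1% formic acid water/acetonitrile gradient) against 20 μM caffeine internal standard. Membrane fraction taken by difference. Unreacted and reacted species summed.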

In data set [8] the target is DNA topoisomerase 2-alpha (Homo sapiens) (UniProt P11388). The data set is described as follows: Inhibition of human DNA topoisomerase-2alpha mediated decatenation using kinetoplast DNA as substrate at 5 to 50 uM incubated for 2 to 18 hrs. A digest of the protocol: (§3)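 Human topoisomerase IIα decatenation of kinetoplast DNA, run with a commercial kit. Substrate DNA incubated with compound at 37 °C for 2 and 18 h.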
DNA topoisomerase 2-alpha (Homo sapiens), sequence (P11388 whole entry): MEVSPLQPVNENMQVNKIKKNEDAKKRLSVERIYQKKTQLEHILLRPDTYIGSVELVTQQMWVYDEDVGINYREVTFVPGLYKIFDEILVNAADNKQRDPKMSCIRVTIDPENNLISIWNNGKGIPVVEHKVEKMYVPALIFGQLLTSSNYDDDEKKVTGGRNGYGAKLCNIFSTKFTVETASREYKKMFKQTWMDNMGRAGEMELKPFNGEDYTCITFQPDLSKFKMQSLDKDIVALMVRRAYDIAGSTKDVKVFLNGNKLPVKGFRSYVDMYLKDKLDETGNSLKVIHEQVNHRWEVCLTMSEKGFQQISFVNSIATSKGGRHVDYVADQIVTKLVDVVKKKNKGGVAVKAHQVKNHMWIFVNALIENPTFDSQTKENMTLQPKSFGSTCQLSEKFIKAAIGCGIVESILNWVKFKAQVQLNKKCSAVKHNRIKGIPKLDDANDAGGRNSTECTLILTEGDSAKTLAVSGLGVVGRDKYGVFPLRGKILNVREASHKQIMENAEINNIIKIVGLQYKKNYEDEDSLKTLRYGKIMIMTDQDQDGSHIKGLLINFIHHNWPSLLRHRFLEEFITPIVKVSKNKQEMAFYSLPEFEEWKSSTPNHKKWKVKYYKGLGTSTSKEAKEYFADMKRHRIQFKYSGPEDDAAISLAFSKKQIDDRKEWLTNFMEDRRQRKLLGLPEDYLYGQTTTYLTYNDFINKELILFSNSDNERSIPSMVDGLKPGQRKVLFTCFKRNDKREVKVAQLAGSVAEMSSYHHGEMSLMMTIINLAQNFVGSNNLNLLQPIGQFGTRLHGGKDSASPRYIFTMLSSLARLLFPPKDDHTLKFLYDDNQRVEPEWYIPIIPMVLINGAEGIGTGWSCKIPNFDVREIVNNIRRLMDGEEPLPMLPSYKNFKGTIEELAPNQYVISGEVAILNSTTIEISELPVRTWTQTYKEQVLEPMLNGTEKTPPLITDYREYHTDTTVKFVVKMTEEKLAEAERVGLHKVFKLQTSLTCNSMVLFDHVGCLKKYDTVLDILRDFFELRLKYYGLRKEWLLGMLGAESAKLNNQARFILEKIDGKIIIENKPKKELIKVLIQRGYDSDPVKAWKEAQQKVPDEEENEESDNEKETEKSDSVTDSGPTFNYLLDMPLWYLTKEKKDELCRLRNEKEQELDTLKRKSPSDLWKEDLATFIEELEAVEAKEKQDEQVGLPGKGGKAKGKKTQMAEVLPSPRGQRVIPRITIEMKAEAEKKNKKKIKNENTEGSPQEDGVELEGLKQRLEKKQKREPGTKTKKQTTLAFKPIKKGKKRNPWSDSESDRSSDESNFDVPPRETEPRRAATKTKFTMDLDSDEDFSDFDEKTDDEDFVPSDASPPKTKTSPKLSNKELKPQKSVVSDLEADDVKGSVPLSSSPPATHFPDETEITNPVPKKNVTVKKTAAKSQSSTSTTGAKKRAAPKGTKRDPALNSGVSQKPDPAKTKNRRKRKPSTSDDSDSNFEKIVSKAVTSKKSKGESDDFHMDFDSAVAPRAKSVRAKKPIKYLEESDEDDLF

Data set [9] shares this target. Put plainly: Inhibition of human DNA topoisomerase-2alpha mediated decatenation using kinetoplast DNA as substrate at 50 uM incubated for 18 hrs. A digest of the protocol:
as §3

Data set [10] in a line: Induction of dsDNA (unknown origin) alkylation in BPE buffer at 50 uM incubated for 2 hrs by ESI-MS analysis. A digest of the protocol: (§4)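 Duplex oligodeoxynucleotide at 2 μM final, incubated with compound at 50 μM final in BPE buffer, 37 °C. Compound diluted in water from 10 mM DMSO stock just before use. Analysed by direct-infusion ESI-MS on an Orbitrap in 150 mM ammonium acetate. Adducts and abasic species assigned by mass, 6− charge state.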

A short description of data set [11]: Induction of dsDNA (unknown origin) alkylation in BPE buffer at 50 uM incubated for 18 hrs by ESI-MS analysis. A digest of the protocol: as §4

For orientation: IC50 means the point on the concentration scale where inhibition reaches its midpoint. With `CCCCN1CCC[C@H](Cl)C1`, the outcome in [1] was inactive. The outcome in data set [2] was Active. Also, the IC50 in data set [3] came to 181 nM; in data set [4], 102 nM; in data set [5] it was 7 nM. Further, the Stability result in data set [6] is “Stable”. For the same compound, the permeability result in data set [7] is listed as “Permeable”. The inhibition entry in data set [8] was “inactive”.
On to `CCCCN1CCC[C@@H](Cl)C1`, for which, in data set [1], the outcome was inactive. The outcome in data set [2] was Active. Also, the IC50 came to 5640 nM in data set [3], 4600 nM in [4] and 274 nM in data set [5]. Besides, in data set [6], the Stability result is given as “Stable”. Moreover, the permeability result in data set [7] is “Permeable”. Also, the inhibition result in data set [8] is “inactive”.
For the compound `CC1(C)CC(Cl)CN(Cc2ccccc2)C1` (racemic), the outcome in data set [1] was inactive. In addition, in data set [2], the result was Active. Besides, the IC50 turned out to be 300 nM in data set [3], 107 nM in data set [4] and 6 nM in data set [5]. For the same compound, in data set [6], the Stability result was “Stable”. In addition, the permeability entry in [7] was “Impermeable”. In addition, the inhibition entry in data set [9] is “Active”.
On to `CCCCN1CCCC(Cl)C1` (racemic), for which the result in data set [1] and in data set [10] was inactive. For the same compound, the outcome in data set [2] and in data set [11] was Active. Besides, the IC50 amounted to 474 nM in data set [3], 329 nM in [4] and 57 nM in [5]. The Stability entry in data set [6] is given as “Stable”.
Consider `CCCCN1CC(Cl)CC(C)(C)C1` (racemic), for which the result in data set [1] was inactive. For the same compound, the outcome in data set [2], in data set [10] and in data set [11] was Active. Further, the IC50 amounted to 254 nM in data set [3], 174 nM in data set [4] and 24 nM in data set [5]. Further, the Stability entry in data set [6] is given as “Stable”. Also, the permeability entry in data set [7] is “Impermeable”. Further, in [9], the inhibition entry is “Active”.
For `O=C(O)CCCc1ccc(N(CCCl)CCCl)cc1` [CHLORAMBUCIL], the outcome in [1] was inactive. In data set [2], the outcome was Active. In addition, the IC50 in data set [3] was 49700 nM; in [4], 12500 nM; in data set [5], 75300 nM.
